pEC50: −log10 of the molar value. ≈ marks a conversion by molar mass, not a printed value. Calls of active or inactive are those of the source. The rule behind the calls is not given here.
Key:
[1] = Half life in human liver microsomes; format: ADME, Microsome
[2] = Half life in rat liver microsomes; format: ADME, Microsome
Hepatitis C virus [3] = experiment: Antiviral activity against HCV genotype 1 expressing envelope protein at 1 uM; format: functional, organism-based; conditions: Hepacivirus hominis
[4] = Selectivity index, ratio of CC50 for human HuH7 cells to EC50 for 1 MOI of HCV genotype 2 infected in human HuH7 cells; design: species or system Huh-7
Summary of the method: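 The SI is CC50 divided by EC50. Both values come from 10-point dose-response curves (duplicates, quadruplicate measurements) in Huh-7 cells. CC50 is from cell growth inhibition.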

Hepatitis C virus [5] = experiment: Antiviral activity against 1 MOI of HCV genotype 2 infected in human HuH7 cells assessed as inhibition of viral RNA replication after 72 hrs by confocal microscopy; format: functional, organism-based, Hepacivirus hominis; conditions: genotype 2, Huh-7, 72 h
Summary of the method: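 Reporter virus is cell-culture-adapted full-length JFH-1 with GFP inserted in NS5A domain III; GFP fluorescence tracks viral RNA replication. Serially diluted compound added to naïve Huh-7 cells, then infected with HCVcc at MOI 1. Live cells imaged by automated confocal microscopy at 72 h post-infection. EC50 from 10-point dose-response curves, run in duplicate with quadruplicate measurements.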

[6] = Solubility of the compound at pH 7.4; format: physicochemical; conditions: buffer
[7] = Cytotoxicity against human HuH7 cells assessed as growth inhibition; format: cell-based, Huh-7
Summary of the method: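 Compound toxicity is measured as inhibition of Huh-7 cell growth, run in parallel with the HCVcc infection assay. CC50 comes from 10-point dose-response curves, done in duplicate with quadruplicate measurements.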

Hepatitis C virus [8] = experiment: Antiviral activity against HCV genotype 2 by replicon assay; format: functional, organism-based, Hepacivirus hominis

Row | Compound | half-life [1] [min] | half-life [2] [min] | pEC50 (Hepatitis C virus [5]) | solubility [6] [µM] | EC50 (Hepatitis C virus [8]) | Activity (Hepatitis C virus [3]) | Ratio CC50/EC50 [4] | CC50 [7] [µM]
1 | Cc1ccc(-c2c(C)nn3c(NCc4cccnc4)c4c(nc23)CCCC4)cc1 | – | – | 5.55 | – | – | – | 3.1 | 8.7
2 | Cc1ccc(-c2c(C)nn3c(NC4CCN(C(C)C)CC4)cc(C)nc23)cc1 | > 60 | > 60 | 6.55 | 73 (≈ 27.6 µg/mL) | Not Active | inactive | 31 | 8.8
3 | Cc1cc(NC2CCN(C(C)C)CC2)n2nccc2n1 | – | – | 4.92 | – | – | – | 1 | 12
4 | Cc1ccc(-c2c(C)nn3c(NCCN(C)C)cc(C(F)(F)F)nc23)cc1 | – | – | 5.14 | – | – | – | 2.1 | 15
5 | Cc1ccc(-c2c(C)nn3c(NC4CCN(C)CC4)cc(C)nc23)cc1 | – | – | 6.00 | – | – | – | 18 | 18

More lines, main results first:

Row | half-life [1] [min] | half-life [2] [min] | pEC50 (Hepatitis C virus [5]) | solubility [6] [µM] | EC50 (Hepatitis C virus [8]) | Compound | Activity (Hepatitis C virus [3]) | Ratio CC50/EC50 [4] | CC50 [7] [µM]
6 | > 60 | 22.4 | 6.27 | 76 (≈ 25.6 µg/mL) | – | Cc1ccc(-c2c(C)nn3c(NCCCN(C)C)cc(C)nc23)cc1 | inactive | 41 | 22
7 | – | – | 5.64 | – | – | COCCCNc1cc(C)nc2c(-c3ccc(C)cc3)c(C)nn12 | – | 8.3 | 19
8 | – | – | 5.28 | – | – | Cc1ccc(-c2c(C)nn3c(NCCc4ccccc4)cc(C)nc23)cc1 | – | 1 | 5.2
